In ChEMBL document CHEMBL3352514, “Anti-cancer activity of carbamate derivatives of melampomagnolide B” (Bioorg Med Chem Lett, 2014):

Experiments:
[1] = Growth inhibition of human HCT116 cells; type: functional; settings: HCT-116
In short: (§1)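 NCI 60-cell-line tumour panel. Compounds were first screened at a single concentration of 10 µM, then tested in 5-dose assays. Growth was read as the change in optical density, expressed as a percentage of control. GI50 is the concentration (µM) that halves cellular growth, and the values were taken from the NCI database.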

CAKI-1 = assay: Growth inhibition of human CAKI-1 cells; type: functional; in short: as §1
CCRF-CEM = assay: Growth inhibition of human CCRF-CEM cells; type: functional; in short: as §1
HL-60(TB) = assay: Growth inhibition of human HL-60(TB) cells; type: functional
In short: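 Tested in the NCI 60 human tumour cell line panel. Compounds were first screened at a single concentration of 10 µM, and hits were then run in a five-dose assay. Growth was read as the change in optical density, expressed as a percentage of control. GI50 is the concentration that halves cellular growth, taken from the NCI database.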

K562 = assay: Growth inhibition of human K562 cells; type: functional; in short: as §1
[2] = Growth inhibition of human MOLT4 cells; type: functional; settings: MOLT-4; in short: as §1
[3] = Growth inhibition of human RPMI8226 cells; type: functional; settings: RPMI-8226; in short: as §1
[4] = Growth inhibition of human HOP92 cells; type: functional; settings: HOP-92; in short: as §1
NCI-H522 = assay: Growth inhibition of human NCI-H522 cells; type: functional; in short: as §1
[5] = Growth inhibition of human COLO205 cells; type: functional; settings: COLO 205; in short: as §1
SW-620 = assay: Growth inhibition of human SW620 cells; type: functional; in short: as §1
[6] = Growth inhibition of human SF539 cells; type: functional; settings: SF-539; in short: as §1
[7] = Growth inhibition of human LOXIMVI cells; type: functional; settings: LOX IMVI; in short: as §1
M14 = assay: Growth inhibition of human M14 cells; type: functional; in short: as §1
MDA-MB-435 = assay: Growth inhibition of human MDA-MB-435 cells; type: functional; in short: as §1
IGROV-1 = assay: Growth inhibition of human IGROV1 cells; type: functional; in short: as §1
[8] = Growth inhibition of human OVCAR3 cells; type: functional; settings: OVCAR-3; in short: as §1
ACHN = assay: Growth inhibition of human ACHN cells; type: functional; in short: as §1
[9] = Growth inhibition of human RXF393 cells; type: functional; settings: RXF 393; in short: as §1
TK-10 = assay: Growth inhibition of human TK10 cells; type: functional; in short: as §1
DU-145 = assay: Growth inhibition of human DU145 cells; type: functional; in short: as §1
MCF7 = assay: Growth inhibition of human MCF7 cells; type: functional; in short: as §1
[10] = Growth inhibition of human BT549 cells; type: functional; settings: BT-549; in short: as §1
T47D = assay: Growth inhibition of human T47D cells; type: functional; in short: as §1
SR = assay: Growth inhibition of human SR cells; type: functional; in short: as §1
SNB-75 = assay: Growth inhibition of human SNB75 cells; type: functional; in short: as §1
Malme-3M = assay: Growth inhibition of human MALME-3M cells; type: functional; in short: as §1
MDA-MB-468 = assay: Growth inhibition of human MDA-MB-468 cells; type: functional; in short: as §1
[11] = Half life in human plasma; type: ADME, cell-free

SMILES | GI50 [1] [µM] | GI50 (CAKI-1) [µM] | GI50 (CCRF-CEM) [µM] | GI50 [2] [µM] | GI50 [3] [µM] | GI50 [4] [µM] | GI50 (NCI-H522) [µM] | GI50 [5] [µM] | GI50 (SW-620) [µM] | GI50 [6] [µM] | GI50 [7] [µM] | GI50 (M14) [µM] | GI50 (MDA-MB-435) [µM] | GI50 (IGROV-1) [µM] | GI50 (ACHN) [µM] | GI50 [9] [µM] | GI50 (TK-10) [µM] | GI50 (DU-145) [µM] | GI50 (MCF7) [µM] | GI50 [10] [µM] | other results
C=C1C(=O)O[C@@H]2C3O[C@]3(C)CC/C=C(\C)CC[C@@H]12 (stereo not given in full) | 10 | 10 |  |  |  |  |  |  |  |  |  |  |  |  |  |  |  |  |  |  | 
C/C1=C\CC[C@@]2(C)O[C@@H]2[C@H]2OC(=O)C(CN(C)C)[C@@H]2CC1 (stereo not given in full) [DIMETHYLAMINOPARTHENOLIDE] | 5.01 | 12.5 | 1.99 | 3.16 | 2.51 | 10 | 2.51 | 31.6 | 3.98 | 2.51 | 10 | 15.8 | 7.94 | 19.9 | 15.8 | 15.8 | 3.16 | 5.01 | 5.01 | 5.01 | GI50 (HL-60(TB)): 1.58 µM; GI50 (K562): 2.51 µM; GI50 [8]: 12.5 µM; GI50 (T47D): 39.8 µM
C=C1C(=O)O[C@H]2[C@H]1CC/C(COC(=O)NCCc1ccccn1)=C\CC[C@@]1(C)O[C@@H]21 | 1.89 | 2.88 | 2.65 | 5.54 | 8.2 | 2.25 | 1.64 | 3.54 | 3.13 | 5.77 | 4.96 | 5.58 | 6.01 | 14.4 | 2.75 | 2.22 | 3.78 | 4.59 | 2.85 | 2.6 | GI50 (SR): 4.1 µM; GI50 (SNB-75): 3.78 µM; GI50 (Malme-3M): 7.52 µM; GI50 (T47D): 6.19 µM; GI50 (MDA-MB-468): 3.22 µM; half-life [11]: 1.67 h
C=C1C(=O)O[C@H]2[C@H]1CC/C(COC(=O)N1CCC(F)(F)CC1)=C\CC[C@@]1(C)O[C@@H]21 | 1.41 | 2.03 | 0.68 | 2.05 | 1.98 | 1.45 | 1.25 | 2.06 | 1.46 | 1.98 | 2.23 | 2.84 | 0.46 | 2.31 | 1.79 | 1.2 | 2.6 | 2.44 | 1.62 | 2.69 | GI50 (HL-60(TB)): 2.04 µM; GI50 (K562): 3.45 µM; GI50 (SR): 1.38 µM; GI50 (SNB-75): 6.13 µM; GI50 (Malme-3M): 1.9 µM; GI50 [8]: 1.69 µM; GI50 (T47D): 3.07 µM; GI50 (MDA-MB-468): 0.57 µM; half-life [11]: 8 h
C=C1C(=O)O[C@H]2[C@H]1CC/C(COC(=O)NCCN1CCOCC1)=C\CC[C@@]1(C)O[C@@H]21 | 2.87 | 4.31 | 3.03 | 5 | 5.72 | 2.3 | 2.13 | 8.89 | 3.48 | 14.4 | 4.84 | 7.97 | 5.89 | 3.49 | 3.74 | 3 | 3.93 | 3.74 | 3.54 | 4.99 | GI50 (HL-60(TB)): 3.59 µM; GI50 (K562): 3.37 µM; GI50 (SR): 3.65 µM; GI50 (SNB-75): 19.5 µM; GI50 (Malme-3M): 6.12 µM; GI50 [8]: 6.2 µM; GI50 (T47D): 6.32 µM; GI50 (MDA-MB-468): 3.26 µM; half-life [11]: 1.67 h
C=C1C(=O)O[C@H]2[C@H]1CC/C(COC(=O)NCCN1CCCC1)=C\CC[C@@]1(C)O[C@@H]21 | 3.18 | 6.86 | 2.49 | 3.48 | 8.71 | 2.25 | 1.78 | 4.78 | 3.46 | 15 | 7.88 | 9.65 | 6.56 | 4.09 | 3.8 | 4.08 | 3.11 | 7.42 | 3.91 | 4.75 | GI50 (HL-60(TB)): 4.15 µM; GI50 (K562): 3.26 µM; GI50 (SR): 10.2 µM; GI50 (SNB-75): 18 µM; GI50 (Malme-3M): 4.18 µM; GI50 [8]: 8.41 µM; GI50 (T47D): 4.86 µM; GI50 (MDA-MB-468): 2.3 µM; half-life [11]: 1.67 h
C=C1C(=O)O[C@H]2[C@H]1CC/C(COC(=O)Nc1n[nH]c(SC)n1)=C\CC[C@@]1(C)O[C@@H]21 | 1.13 | 1.99 | 0.62 | 2.32 | 2.57 | 0.65 | 1.26 | 1.79 | 1.12 | 1.76 | 1.95 | 1.59 | 2.24 | 3.66 | 1.75 | 0.9 | 2.51 | 3.49 | 1.33 | 1.47 | GI50 (SR): 2.36 µM; GI50 (SNB-75): 1.71 µM; GI50 (Malme-3M): 2.32 µM; GI50 (T47D): 2.23 µM; GI50 (MDA-MB-468): 1.29 µM; half-life [11]: 1.67 h
